Results published in ChEMBL document CHEMBL2029236, “Tubulin binding, protein-bound conformation in solution, and antimitotic cellular profiling of noscapine and its derivatives” (J Med Chem, 2012).
pIC50: −log10 of the molar value. The source made the active and inactive calls. No cut-off for these calls is given here.

Experiments:
SNU-398 [1] = test: Antiproliferative activity against human SNU398 cells; assay type: functional, cell-based
Procedure, shortened: (§1)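 Cell viability assay in hepatocellular carcinoma cell lines; IC50 values derived from concentration–response data and reported in nM.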

[2] = Antiproliferative activity against human PLC/PRF/5 cells; assay type: functional, cell-based; procedure, shortened: as §1
SMMC-7721 = test: Antiproliferative activity against human SMMC7721 after 72 hrs by CellTiter Glo assay; assay type: functional, cell-based; conditions: SMMC-7721, 72 h; procedure, shortened: as §1
[3] = Antiproliferative activity against human MHCC97H after 72 hrs by CellTiter Glo assay; assay type: functional; procedure, shortened: as §1
Bel-7402 = test: Antiproliferative activity against human Bel7402 after 72 hrs by CellTiter Glo assay; assay type: functional, cell-based; conditions: Bel-7402, 72 h; procedure, shortened: as §1
[4] = Antiproliferative activity against human Hep3B after 72 hrs by CellTiter Glo assay; assay type: functional, Hep 3B2; procedure, shortened: as §1
HepG2 = test: Antiproliferative activity against human HepG2 after 72 hrs by CellTiter Glo assay; assay type: functional, cell-based; conditions: HepG2, 72 h; procedure, shortened: as §1
Huh-7 = test: Antiproliferative activity against human HuH7 after 72 hrs by CellTiter Glo assay; assay type: functional, cell-based; conditions: Huh-7, 72 h; procedure, shortened: as §1
[5] = Antiproliferative activity against human JHH2 after 72 hrs by CellTiter Glo assay; assay type: functional; procedure, shortened: as §1
[6] = Antiproliferative activity against human JHH4 after 72 hrs by CellTiter Glo assay; assay type: functional; procedure, shortened: as §1
[7] = Antiproliferative activity against human PLC/PRF/5 after 72 hrs by CellTiter Glo assay; assay type: functional; conditions: PLC-PRF-5, 72 h; procedure, shortened: as §1
[8] = Antiproliferative activity against human SNU182 after 72 hrs by CellTiter Glo assay; assay type: functional, cell-based; conditions: SNU-182, 72 h; procedure, shortened: as §1
SNU-387 = test: Antiproliferative activity against human SNU387 after 72 hrs by CellTiter Glo assay; assay type: functional, cell-based; conditions: SNU-387, 72 h; procedure, shortened: as §1
SNU-398 [9] = test: Antiproliferative activity against human SNU398 after 72 hrs by CellTiter Glo assay; assay type: functional, cell-based; conditions: SNU-398, 72 h; procedure, shortened: as §1
SNU-423 = test: Antiproliferative activity against human SNU423 after 72 hrs by CellTiter Glo assay; assay type: functional, cell-based; conditions: SNU-423, 72 h; procedure, shortened: as §1
SNU-449 = test: Antiproliferative activity against human SNU449 after 72 hrs by CellTiter Glo assay; assay type: functional, cell-based; conditions: SNU-449, 72 h; procedure, shortened: as §1
SNU-475 = test: Antiproliferative activity against human SNU475 after 72 hrs by CellTiter Glo assay; assay type: functional, cell-based; conditions: SNU-475, 72 h; procedure, shortened: as §1
SNU-398 [10] = test: Cell cycle arrest in human SNU398 cells assessed as accumulation at G1 phase after 24 hrs by FACS analysis (reference value: 55.8%); assay type: functional
SNU-398 [11] = test: Cell cycle arrest in human SNU398 cells assessed as accumulation at G2 phase after 24 hrs by FACS analysis (reference value: 38.2%); assay type: functional
SNU-398 [12] = test: Cell cycle arrest in human SNU398 cells assessed as accumulation at sub-G1 phase after 24 hrs by FACS analysis (reference value: 1.2%); assay type: functional
[13] = Cell cycle arrest in human PLC/PRF/5 cells assessed as accumulation at G1 phase after 24 hrs by FACS analysis (reference value: 66.8%); assay type: functional, cell-based
[14] = Cell cycle arrest in human PLC/PRF/5 cells assessed as accumulation at G2 phase after 24 hrs by FACS analysis (reference value: 26.1%); assay type: functional, cell-based
[15] = Cell cycle arrest in human PLC/PRF/5 cells assessed as accumulation at sub-G1 phase after 24 hrs by FACS analysis (reference value: 1.4%); assay type: functional, cell-based
Bos taurus [16] = organism: Bos taurus; test: Binding affinity to calf brain tubulin assessed as increase in fluorescence at 10 uM by fluorometry relative to control
Procedure, shortened: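 Fluorescence emission spectra of 10 μM ligand with and without 10 μM tubulin in 10 mM sodium phosphate, 0.1 mM GTP, pH 7.0, 25 °C. Emission intensity (425 nm maximum) and anisotropy were compared between bound and unbound ligand.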

Bos taurus [17] = organism: Bos taurus; test: Binding affinity to calf brain tubulin alpha/beta heterodimer assessed as increase in proton signal at […] by STD NMR analysis
Procedure, shortened: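 STD NMR with freshly prepared tubulin α/β heterodimer. Ligand:protein molar ratio 30:1 ([…], […]). Read-out: enhancement of ligand proton signals in STD spectra versus an off-resonance reference spectrum acquired without protein irradiation.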

[18] = Antiproliferative activity against human JHH7 after 72 hrs by CellTiter Glo assay; assay type: functional; procedure, shortened: as §1
SNU-398 [19] = test: Cell cycle arrest in human SNU398 cells assessed as accumulation at G1 phase at 2 uM after 24 hrs by FACS analysis (reference value: 55.8%); assay type: functional
SNU-398 [20] = test: Cell cycle arrest in human SNU398 cells assessed as accumulation at G2 phase at 2 uM after 24 hrs by FACS analysis (reference value: 38.2%); assay type: functional
SNU-398 [21] = test: Cell cycle arrest in human SNU398 cells assessed as accumulation at sub-G1 phase at 2 uM after 24 hrs by FACS analysis (reference value: 1.2%); assay type: functional
[22] = Cell cycle arrest in human PLC/PRF/5 cells assessed as accumulation at G1 phase at 2 uM after 24 hrs by FACS analysis (reference value: 66.8%); assay type: functional, cell-based
[23] = Cell cycle arrest in human PLC/PRF/5 cells assessed as accumulation at G2 phase at 2 uM after 24 hrs by FACS analysis (reference value: 26.1%); assay type: functional, cell-based
[24] = Cell cycle arrest in human PLC/PRF/5 cells assessed as accumulation at sub-G1 phase at 2 uM after 24 hrs by FACS analysis (reference value: 1.4%); assay type: functional, cell-based
SNU-398 [25] = test: Cell cycle arrest in human SNU398 cells assessed as accumulation at G1 phase at 100 nM after 24 hrs by FACS analysis (reference value: 55.8%); assay type: functional
SNU-398 [26] = test: Cell cycle arrest in human SNU398 cells assessed as accumulation at G2 phase at 100 nM after 24 hrs by FACS analysis (reference value: 38.2%); assay type: functional
SNU-398 [27] = test: Cell cycle arrest in human SNU398 cells assessed as accumulation at sub-G1 phase at 100 nM after 24 hrs by FACS analysis (reference value: 1.2%); assay type: functional
[28] = Cell cycle arrest in human PLC/PRF/5 cells assessed as accumulation at G1 phase at 100 nM after 24 hrs by FACS analysis (reference value: 66.8%); assay type: functional, cell-based
[29] = Cell cycle arrest in human PLC/PRF/5 cells assessed as accumulation at G2 phase at 100 nM after 24 hrs by FACS analysis (reference value: 26.1%); assay type: functional, cell-based
[30] = Cell cycle arrest in human PLC/PRF/5 cells assessed as accumulation at sub-G1 phase at 100 nM after 24 hrs by FACS analysis (reference value: 1.4%); assay type: functional, cell-based

Structure (SMILES) | pIC50 (SNU-398 [1]) | pIC50 [2] | pIC50 (SMMC-7721) | pIC50 [3] | pIC50 (Bel-7402) | pIC50 [4] | pIC50 (HepG2) | pIC50 (Huh-7) | pIC50 [5] | pIC50 [6] | pIC50 [7] | pIC50 [8] | pIC50 (SNU-387) | pIC50 (SNU-398 [9]) | pIC50 (SNU-423) | pIC50 (SNU-449) | pIC50 (SNU-475) | Activity (SNU-398 [10]) [%] | Activity (SNU-398 [11]) [%] | pIC50 [18] | also measured
CC(=O)O[C@@]12CO[C@@H]1C[C@H](O)[C@@]1(C)C(=O)[C@H](O)C3=C(C)[C@@H](OC(=O)[C@H](O)[C@@H](NC(=O)OC(C)(C)C)c4ccccc4)C[C@@](O)([C@@H](OC(=O)c4ccccc4)[C@H]21)C3(C)C.O.O.O [DOCETAXEL] | 7.78 | 7.92 | 8.70 | 7.65 | 8.72 | 7.42 | < 7.00 | 7.92 | < 7.00 | 7.85 | 7.78 | 7.41 | 8.37 | 7.75 | 7.97 | < 7.00 | 7.69 | 12.7 | 72.2 |  | Activity (SNU-398 [12]): 9.3%; Activity [13]: 11.2%; Activity [14]: 64.4%; Activity [15]: 16.8%
COc1ccc2c(c1OC)C(=O)O[C@@H]2[C@H]1c2c(cc3c(c2OC)OCO3)CCN1C [NOSCAPINE] | < 5.70 | < 5.70 | < 6.00 | < 6.00 | < 6.00 | < 6.00 | < 6.00 | < 6.00 | < 6.00 | < 6.00 | < 6.00 | < 6.00 | < 6.00 | < 6.00 | < 6.00 | < 6.00 | < 6.00 |  |  | < 6.00 | Activity (Bos taurus [16]): inactive; inhibition (Bos taurus [17]): Active; Activity (SNU-398 [19]): 66%; Activity (SNU-398 [20]): 30.3%; Activity (SNU-398 [21]): 1%; Activity [22]: 65.5%; Activity [23]: 27.1%; Activity [24]: 1.5%
C/C(=C\c1csc(C)n1)[C@@H]1C[C@@H]2O[C@]2(C)CCC[C@H](C)[C@H](O)[C@@H](C)C(=O)C(C)(C)[C@@H](O)CC(=O)O1 [PATUPILONE] | 8.30 | 8.42 | 8.64 | 8.17 | 9.05 | < 7.00 | 7.35 | 8.35 | 7.21 | 8.74 | 7.90 | 7.65 | 7.70 | 8.54 | 7.99 | 7.70 | 7.94 |  |  | 7.83 | Activity (SNU-398 [25]): 13.7%; Activity (SNU-398 [26]): 70.1%; Activity (SNU-398 [27]): 11.8%; Activity [28]: 5.4%; Activity [29]: 56.3%; Activity [30]: 5.1%
CC[C@]1(O)C[C@H]2CN(CCc3c([nH]c4ccccc34)[C@@](C(=O)OC)(c3cc4c(cc3OC)N(C=O)[C@H]3[C@@](O)(C(=O)OC)[C@H](OC(C)=O)[C@]5(CC)C=CCN6CC[C@]43[C@@H]65)C2)C1 [VINCRISTINE] | 7.33 | 7.90 | 8.19 | 7.67 | 8.38 | < 7.00 | < 7.00 | 7.70 | < 7.00 | 8.14 | 7.66 | 7.44 | 7.39 | > 9.89 | 7.74 | < 7.00 | 7.53 | 17.1 | 64.5 | 7.55 | Activity [13]: 12.2%; Activity [14]: 68.4%; Activity [15]: 11.8%
